Measured values from publication PMC3590405 (European Journal of Nuclear Medicine and Molecular Imaging, 2013).
Each block holds one molecule with its values, some of them ahead of it.

Columns and labels:
[1] = cited from earlier work
[2] = molecular target: synthetic Aβ(1-40) amyloid fibrils (Homo sapiens, UniProt P05067); assay: Competition binding against [3H]PIB on Aβ; details: [3H]PIB 3 nM, Aβ(1-40) fibrils
Aβ(1-42) amyloid fibrils = Aβ(1-42) amyloid fibrils (Homo sapiens, UniProt P05067); assay: Competition binding against [3H]PIB on Aβ; details: [3H]PIB 3 nM, Aβ(1-42) fibrils
Sequence of Aβ(1-42) amyloid fibrils (P05067 672-713): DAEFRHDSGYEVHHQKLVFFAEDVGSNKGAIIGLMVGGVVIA

amyloid-β plaques = assay: In vitro autoradiography on human AD brain sections; type: binding; details: white matter
Method in brief: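 Cryo-cut 10 μm post-mortem AD cortical sections preincubated in 50 mM Tris (pH 7.4) at room temperature, then 30 min with 3 nM [3H]ligand in Tris buffer. Optical densities (digital light units/mm²) read in grey and white matter ROIs. Subcortical white matter signal taken as nonspecific binding. Signal-to-noise = (grey − white)/white.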

[3] = Brain time-activity curves in human PET; type: in vivo; details: after intravenous injection
Method in brief: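 [11C]radioligand in sterile disodium phosphate-buffered saline (pH 7.4), filtered, given as an IV bolus to control subjects and mild–moderate AD patients. Dose for the AZD2995 radioligand was 410 ± 18 MBq (620 ± 486 GBq/μmol). List-mode PET ran 93 min (38 frames), with PSF-modelled iterative reconstruction. Brain radioactivity was expressed as percent injected activity over time.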

amyloid-β = amyloid-β (Homo sapiens, UniProt P05067); assay: Human PET, DVR by reference Logan with cerebellum as reference; type: in vivo; details: for DVR (mean ± SD), anterior cingulate cortex / DVR (mean ± SD), grey matter / DVR (mean ± SD), hippocampus / DVR (mean ± SD), lateral temporal cortex / DVR (mean ± SD), parietal cortex / DVR (mean ± SD), posterior cingulate cortex / DVR (mean ± SD), prefrontal cortex / DVR (mean ± SD), white matter: refLogan
Sequence of amyloid-β (P05067 672-711 limits assumed): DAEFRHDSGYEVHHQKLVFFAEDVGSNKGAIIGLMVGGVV
Method in brief: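 IV bolus [11C]radioligands in controls and AD patients; ROIs manually drawn on 1.5-T T1 MRI, cortical ROIs restricted to segmented grey matter. Reference Logan used cerebellar cortex (white matter and vermis excluded) as reference. Six linear-phase frames: 13–45 min for AZD2995, 30–60 min for AZD2184. DVR = target/cerebellum V T. Groups compared by Mann–Whitney U (p < 0.05) and pooled-SD effect size.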

[4] = test system: amyloid-β plaques and neurofibrillary tangles; details: AD patients; cited from earlier work
[5] = read-out: IC50, inhibition of [3H]PIB binding
[6] = AD patients vs control subjects, DVR

Sequence of synthetic Aβ(1-40) amyloid fibrils (P05067 672-711): as the sequence (P05067 672-711 limits assumed) above

Compound: CNc1ccc(-c2nc3ccc(O)cc3s2)cn1 [AZD2184]
logD [1]: 1.8

pIC50, inhibition of [3H]PIB binding [2]: 6.77 ± 0.02 | IC50 [2, 5]: 170 nM | pIC50, inhibition of [3H]PIB binding (Aβ(1-42) amyloid fibrils): 6.69 ± 0.05 | IC50 (Aβ(1-42) amyloid fibrils; [5]): 204 nM
Compound: CNc1ccc(-c2nc3ccc(O)cc3o2)cn1 [AZD2995]
logD [1]: 1.3

nonspecific binding and background, rank order (amyloid-β plaques): highest
Compound: [3H]C([3H])([3H])Nc1ccc(-c2nc3ccc(O)cc3s2)cc1 [[^3H]PIB]

time to peak of total radioactivity in brain [3]: at the same time | radioactivity in the brain at peak ([3]; % of injected radioactivity): 3.0–3.5% | Effect size, anterior cingulate cortex (amyloid-β; [6]): 8.52 | Effect size, grey matter (amyloid-β; [6]): 4.89 | Effect size, hippocampus (amyloid-β; [6]): 1.73 | Effect size, lateral temporal cortex (amyloid-β; [6]): 5.00 | Effect size, parietal cortex (amyloid-β; [6]): 5.26 | Effect size, posterior cingulate cortex (amyloid-β; [6]): 6.34 | Effect size, prefrontal cortex (amyloid-β; [6]): 5.82 | Effect size, white matter (amyloid-β; [6]): 2.67 | DVR (mean ± SD), anterior cingulate cortex (amyloid-β; AD patients): 1.97 ± 0.15 | DVR (mean ± SD), grey matter (amyloid-β; AD patients): 1.72 ± 0.17 | DVR (mean ± SD), hippocampus (amyloid-β; AD patients): 1.11 ± 0.10 | DVR (mean ± SD), lateral temporal cortex (amyloid-β; AD patients): 1.94 ± 0.22 | DVR (mean ± SD), parietal cortex (amyloid-β; AD patients): 2.07 ± 0.25 | DVR (mean ± SD), posterior cingulate cortex (amyloid-β; AD patients): 2.10 ± 0.18 | DVR (mean ± SD), prefrontal cortex (amyloid-β; AD patients): 2.13 ± 0.23 | DVR (mean ± SD), white matter (amyloid-β; AD patients): 1.25 ± 0.05 | DVR (mean ± SD), anterior cingulate cortex (amyloid-β; control subjects): 0.92 ± 0.02 | DVR (mean ± SD), grey matter (amyloid-β; control subjects): 1.05 ± 0.05 | DVR (mean ± SD), hippocampus (amyloid-β; control subjects): 0.95 ± 0.08 | DVR (mean ± SD), lateral temporal cortex (amyloid-β; control subjects): 1.03 ± 0.05 | DVR (mean ± SD), parietal cortex (amyloid-β; control subjects): 1.04 ± 0.04 | DVR (mean ± SD), posterior cingulate cortex (amyloid-β; control subjects): 1.17 ± 0.02 | DVR (mean ± SD), prefrontal cortex (amyloid-β; control subjects): 1.04 ± 0.04 | DVR (mean ± SD), white matter (amyloid-β; control subjects): 1.08 ± 0.13
Compound: [11CH3]Nc1ccc(-c2nc3ccc(O)cc3s2)cn1 [[^11C]AZD2184]

Compound: CC(=C(C#N)C#N)c1ccc2cc(N(C)CC[18F])ccc2c1 [[^18F]FDDNP]
specific binding signal compared to other amyloid radioligands [4]: ninefold lower
